The record followed here is ChEMBL document CHEMBL4627320, “Discovery of CRBN E3 Ligase Modulator CC-92480 for the Treatment of Relapsed and Refractory Multiple Myeloma” (J Med Chem, 2020).

Series [1] can be described thus: Antiproliferative activity against lenalidomide-resistant human H929-R10-1 cells incubated for 5 days by CellTiter-Glo assay. As to conditions: 120 h. It is filed as functional. The procedure, abridged:
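H929 R10-1 cells kept in log phase at 37°C, 5% CO₂, and plated at 5000 cells/well. Compounds were added as 10-point duplicate curves starting at 10µM with 1:3 dilutions, in 0.1% DMSO, final volume 40µl. Plates were incubated for 5 days. Viability was read by CellTiter-Glo luminescence after 1 h at room temperature in the dark. IC50 is the mean of ≥3 separate determinations.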
For orientation: Cellular ATP, detected with luciferase, serves as a proxy for viable cell number.

The target in series [2] is Protein cereblon/Zinc finger protein Aiolos (Homo sapiens, UniProt Q96SW2+Q9UKT9). Description: Induction of CRBN-mediated pLOC-ePL-tagged aiolos (unknown origin) degradation in human DF15 cells assessed as minimum protein remaining incubated for 4 hrs by luminescence based beta-galactosidase enzyme fragmentation complementation assay. It is filed as cell-based.
In series [3] the target is Adrenergic receptor alpha-1 (Homo sapiens) (UniProt P35348+P25100+P35368). Description: Inhibition of adrenergic receptor alpha1 (unknown origin) at 10 uM relative to control. It is filed as protein assay.
Another series deals with D(2) dopamine receptor (Homo sapiens, UniProt P14416). Briefly: Inhibition of D2S (unknown origin) at 10 uM relative to control.
The target of series [4] is Protein cereblon/Eukaryotic peptide chain release factor GTP-binding subunit ERF3A (Homo sapiens, UniProt P15170+Q96SW2). Description: Induction of CRBN-mediated pLOC-ePL-tagged GSPT1 (unknown origin) degradation in human DF15 cells assessed as minimum protein remaining incubated for 4 hrs by luminescence based beta-galactosidase enzyme fragmentation complementation assay. It is filed as cell-based.

Series [5] deals with Protein cereblon/DNA damage-binding protein 1 (Homo sapiens, UniProt Q96SW2). Description: Displacement of Cy5-conjugated CELMoD from N-terminal 6-His tagged CRBN (1 to 442 residues) (unknown origin)/DDB1 (1 to 1140 residues) (unknown origin) incubated for 10 mins by FRET assay. It is filed as protein assay.
In a further series the test system is PBMC. Briefly: Cytotoxicity against PBMC (unknown origin). It is filed as cell-based.
Series [6] can be described thus: Solubility of the compound. It is filed as physicochemical.

Molecules are shown by their SMILES.

For the molecule `O=C1CCC(N2Cc3c(OCc4ccc(CN5CCC(C(F)(F)F)CC5)cc4)cccc3C2=O)C(=O)N1` (centres undefined), in series [1], the IC50 – broadly, the concentration that inhibits the measured activity by half – worked out at 8.3 nM. Besides, the EC50 (usually the concentration that produces a half-maximal response) in series [2] is 0.6 nM. Further, the inhibition (commonly the share of the control response that was lost under treatment) in series [3] is 41.5%; at D(2) dopamine receptor it was 95.4%.
As for `O=C1CCC(N2C(=O)c3cccc(OCc4ccc(CN5CCN(c6ccc(F)cc6)CC5)cc4)c3C2=O)C(=O)N1` (centres undefined), the IC50 came to 146 nM in series [1] and 322 nM in series [5]. The EC50 in series [2] was 2.1 nM; in series [4], above 10 µM.
As to `C[C@]1(N2Cc3c(OCc4ccc(CN5CCN(c6ccc(F)cc6F)CC5)cc4)cccc3C2=O)CCC(=O)NC1=O`, the IC50 is 496 nM in series [1] and above 10000 nM in series [5]. Also, the EC50 in series [2] was above 10 nM.
As for `O=C1CCC(N2Cc3c(OCc4ccc(CN5CCN(c6ccc(Cl)cc6)CC5)cc4)cccc3C2=O)C(=O)N1` (centres undefined), in the series with PBMC, the Activity entry is recorded as “Non-Toxic”. The same molecule returned an IC50 in series [1] of 3.6 nM. Also, the EC50 was 0.1 nM in series [2] and above 10 µM in series [4].
`O=C1CCC(N2Cc3c(OCc4ccc(CN5CCN(c6ccccc6F)CC5)cc4)cccc3C2=O)C(=O)N1` (centres undefined): in the series with PBMC, the Activity entry is listed as “Non-Toxic”. This molecule had a half-maximal inhibitory concentration (IC50) in series [1] of 5 nM. For the same molecule, the EC50 in series [2] was 0.2 nM; in series [4] it was above 10 µM.
`N#Cc1cccnc1N1CCN(Cc2ccc(COc3cccc4c3CN(C3CCC(=O)NC3=O)C4=O)cc2)CC1` (centres undefined) gave an IC50 in series [1] of 56 nM. For the same molecule, the EC50 in series [2] stood at 1 nM. The values for the inhibition (in series [3]; against D(2) dopamine receptor) were 92.1% and 100%, respectively.
Regarding `COc1ccc(N2CCN(Cc3ccc(COc4cccc5c4CN(C4CCC(=O)NC4=O)C5=O)cc3)CC2)cc1` (centres undefined), the Activity entry with PBMC was “Non-Toxic”. Besides, the midpoint of inhibition in series [1], the IC50, lay at 7.1 nM. Further, the half-maximal effective concentration (EC50) in series [2] was 0.5 nM; in series [4] it was above 10 µM.
In the case of `CC1(C)CCN(Cc2ccc(COc3cccc4c3CN(C3CCC(=O)NC3=O)C4=O)cc2)CC1` (centres undefined), it took 9.9 nM to reach half-maximal inhibition in series [1] (IC50). Further, the EC50 in series [2] stood at 0.3 nM. In addition, the inhibition in series [3] turned out to be 21.5%; against D(2) dopamine receptor, 66%.
`O=C1CCC(N2Cc3c(OCc4ccc(CN5CCC(F)(F)CC5)cc4)cccc3C2=O)C(=O)N1` (centres undefined): it took 20.5 nM to reach half-maximal inhibition in series [1] (IC50). Further, the EC50 in series [2] worked out at 0.5 nM.
Take `CN1CCN(Cc2ccc(COc3cccc4c3CN(C3CCC(=O)NC3=O)C4=O)cc2)CC1` (centres undefined): the IC50 in series [1] amounted to 510 nM. Also, the EC50 in series [2] came out at 3 nM.
As to `O=C1CCC(N2Cc3c(NCc4ccc(CN5CCN(c6ccc(F)cc6F)CC5)cc4)cccc3C2=O)C(=O)N1` (centres undefined), the IC50 in series [1] came out at 26.3 nM; in series [5], 194 nM. Besides, the EC50 in series [2] is 1.5 nM; in series [4] it was above 10 µM.
As to `O=C1CCC(N2C(=O)c3cccc(OCc4ccc(CN5CCN(c6ccc(Cl)cc6Cl)CC5)cc4)c3C2=O)C(=O)N1` (centres undefined), the IC50 in series [1] came to 170 nM; in series [5], 877 nM. The EC50 is 3.3 nM in series [2] and above 10 µM in series [4].
Regarding `C[C@@]1(N2Cc3c(OCc4ccc(CN5CCN(c6ccc(F)cc6F)CC5)cc4)cccc3C2=O)CCC(=O)NC1=O`, the IC50 in series [1] is above 5000 nM; in series [5], 9620 nM. Moreover, the EC50 in series [2] was above 100 nM.
With `O=C1CCC(N2Cc3c(OCc4ccc(CN5CCN(c6ccc(F)cc6)CC5)cc4)cccc3C2=O)C(=O)N1` (centres undefined), in the series with PBMC, the Activity entry is on record as “Non-Toxic”. For the same molecule, the IC50 in series [1] was 2.8 nM. In addition, the EC50 in series [2] was 0.1 nM; in series [4], above 10 µM. The inhibition stood at 100% in series [3] and 94.7% against D(2) dopamine receptor.
For `O=C1CCC(N2C(=O)c3cccc(OCc4ccc(CN5CCN(c6ccc(F)cc6F)CC5)cc4)c3C2=O)C(=O)N1` (centres undefined), the IC50 came to 159 nM in series [1] and 502 nM in series [5]. For the same molecule, the EC50 in series [2] was 2.4 nM; in series [4], above 10 µM.
On to `O=C1CCC(N2Cc3c(OCc4ccc(C(=O)N5CCN(c6ccc(F)cc6)CC5)cc4)cccc3C2=O)C(=O)N1` (centres undefined), for which 3.7 nM corresponded to half-maximal inhibition in series [1] (IC50). Also, the EC50 in series [2] was found to be 0.3 nM. In addition, the solubility – broadly, how much of the substance goes into solution per volume – in series [6] is below 7 µg/mL.
Regarding `CC1CCN(Cc2ccc(COc3cccc4c3CN(C3CCC(=O)NC3=O)C4=O)cc2)CC1` (centres undefined), half-maximal inhibition in series [1] (IC50) was put at 35.1 nM. Further, the EC50 in series [2] is 1 nM. The inhibition in series [3] stood at 40.4%; against D(2) dopamine receptor, 78.4%.
As to `O=C1CCC(N2Cc3c(OCc4ccc(CN5CCN(c6ccccc6)CC5)cc4)cccc3C2=O)C(=O)N1` (centres undefined), the Activity entry in the series with PBMC is “Non-Toxic”. The same molecule showed an IC50 in series [1] of 2.1 nM. The results for the half-maximal effective concentration (EC50) in series [2] and in series [4] were 0.1 nM and above 10 µM, respectively.
`O=C1CCC(N2Cc3c(OCc4ccc(CN5CCN(c6ccc(F)cn6)CC5)cc4)cccc3C2=O)C(=O)N1` (centres undefined) registered an IC50 in series [1] of 7.4 nM. Also, the EC50 in series [2] was 0.7 nM. Also, the inhibition is 97.7% in series [3] and 90.8% at D(2) dopamine receptor.
Molecule `O=C1CCC(N2Cc3c(OCc4ccc(CN5CCN(c6ccc(Cl)cc6Cl)CC5=O)cc4)cccc3C2=O)C(=O)N1` (centres undefined) came in with an IC50 in series [1] of 6.7 nM. The concentration for a half-maximal effect (EC50) in series [2] turned out to be 0.6 nM. Further, in series [6], the solubility was below 7 µg/mL.
Take `O=C1CCC(N2Cc3c(OCc4ccc(CN5CCN(c6c(F)cccc6F)CC5)cc4)cccc3C2=O)C(=O)N1` (centres undefined): the Activity entry in the series on PBMC was “Non-Toxic”. This molecule yielded an IC50 in series [1] of 4 nM. Further, the results for the EC50 in series [2] and in series [4] were 0.3 nM and above 10 µM, respectively.
`O=C1CCC(N2Cc3c(OCc4ccc(CN5CCN(c6ccccn6)CC5)cc4)cccc3C2=O)C(=O)N1` (centres undefined) came in with an IC50 in series [1] of 4.6 nM. Moreover, in series [2], the concentration for a half-maximal effect (EC50) is 0.4 nM. In addition, the inhibition in series [3] amounted to 99%; against D(2) dopamine receptor, 98%.
Consider `CN1C(=O)CCC(N2Cc3c(OCc4ccc(CN5CCN(c6ccc(F)cc6F)CC5)cc4)cccc3C2=O)C1=O` (centres undefined), for which the results for the IC50 in series [1] and in series [5] were 632 nM and 28000 nM, respectively. For the same molecule, the EC50 in series [2] was above 10000 nM; in series [4], above 10 µM.
On to `NC(=O)c1ccc(N2CCN(Cc3ccc(COc4cccc5c4CN(C4CCC(=O)NC4=O)C5=O)cc3)CC2)cn1` (centres undefined), for which inhibition in series [1] was half-maximal at 3.5 nM (IC50). The EC50 in series [2] was determined as 0.4 nM. The inhibition in series [3] was found to be 25.2%; at D(2) dopamine receptor it was 32.9%.
`CC(C)N1CCN(Cc2ccc(COc3cccc4c3CN(C3CCC(=O)NC3=O)C4=O)cc2)CC1` (centres undefined) displayed a concentration for half-maximal inhibition (IC50) in series [1] of 35.1 nM. Moreover, the EC50 in series [2] is 0.3 nM.
The molecule `O=C1CCC(N2Cc3c(OCc4ccccc4)cccc3C2=O)C(=O)N1` (centres undefined) yielded an IC50 in series [1] above 10000 nM. The concentration giving a half-maximal response (EC50) in series [2] is 7.5 nM.
`O=C1CCC(N2Cc3c(OCc4ccc(CN5CCN(c6cccc(F)c6)CC5)cc4)cccc3C2=O)C(=O)N1` (centres undefined): in the series with PBMC, the Activity result is given as “Non-Toxic”. Moreover, half-maximal inhibition in series [1] (IC50) required 3.7 nM. For the same molecule, the concentration giving a half-maximal response (EC50) in series [2] is 0.1 nM; in series [4] it was above 10 µM.
The matching figures for `O=C1CCC(N2Cc3c(OCc4ccc(CN5CCN(c6ccc(Cl)cc6Cl)CC5)cc4)cccc3C2=O)C(=O)N1` (centres undefined): “Non-Toxic”, 9.2 nM, 0.2 nM and above 10 µM.
Consider `CC(C)C1CCN(Cc2ccc(COc3cccc4c3CN(C3CCC(=O)NC3=O)C4=O)cc2)CC1` (centres undefined), for which half-maximal inhibition in series [1] (IC50) required 1.4 nM. In series [2], the EC50 is 0.1 nM. The inhibition amounted to 63% in series [3] and 94% against D(2) dopamine receptor.
With `O=C1CC[C@H](N2Cc3c(OCc4ccc(CN5CCN(c6ccc(F)cc6F)CC5)cc4)cccc3C2=O)C(=O)N1`, the figures for the concentration for half-maximal inhibition (IC50) in series [1] and in series [5] were 3.8 nM and 37 nM, respectively. The EC50 in series [2] was 0.1 nM.
